According to the M2OR odorant receptor database:
Positions count from the first letter of the chain named.

Key:
Details in all cases: stereoisomer not certain
OR6S1 (Homo sapiens) = biological target: T1, OR6S1 (Homo sapiens) (UniProt Q8NH40)
T1 sequence (whole entry): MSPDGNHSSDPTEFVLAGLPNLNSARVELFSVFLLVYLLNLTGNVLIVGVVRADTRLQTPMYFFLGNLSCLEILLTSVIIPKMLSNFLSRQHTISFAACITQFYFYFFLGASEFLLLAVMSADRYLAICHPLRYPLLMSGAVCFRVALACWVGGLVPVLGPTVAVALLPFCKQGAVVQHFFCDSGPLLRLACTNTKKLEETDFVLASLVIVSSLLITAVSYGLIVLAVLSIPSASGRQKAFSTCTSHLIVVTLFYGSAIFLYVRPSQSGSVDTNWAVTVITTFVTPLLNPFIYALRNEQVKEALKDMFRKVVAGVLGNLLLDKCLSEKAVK
In short: (§1)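 Whether a receptor–molecule pair is responsive (active) rests on the original authors' judgment that its measured signal was statistically different from baseline. Pairs without that judgment are non-responsive (inactive). Sources used varied assay methods, commonly transient luciferase assays in mammalian cell lines.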

OR6S1 T42I V156I = test system: T2, OR6S1 T42I V156I
T2 sequence (whole entry): T1 sequence (whole entry) with T42I, V156I
In short: as §1

OR6T1 (Homo sapiens) = biological target: T3, OR6T1 (Homo sapiens) (UniProt Q8NGN1)
T3 sequence (whole entry): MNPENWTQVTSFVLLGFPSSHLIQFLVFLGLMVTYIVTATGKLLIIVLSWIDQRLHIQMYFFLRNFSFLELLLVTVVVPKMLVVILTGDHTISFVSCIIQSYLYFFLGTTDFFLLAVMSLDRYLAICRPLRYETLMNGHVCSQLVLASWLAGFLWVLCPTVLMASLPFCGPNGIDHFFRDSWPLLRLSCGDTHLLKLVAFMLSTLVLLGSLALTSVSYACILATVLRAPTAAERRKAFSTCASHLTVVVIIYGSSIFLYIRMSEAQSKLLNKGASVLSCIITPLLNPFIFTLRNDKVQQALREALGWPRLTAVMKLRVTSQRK
In short: as §1

OR6T1 N2D = test system: T4, OR6T1 N2D
T4 sequence (whole entry): T3 sequence (whole entry) with N2D
In short: as §1

OR6V1 (Homo sapiens) = biological target: T5, OR6V1 (Homo sapiens) (UniProt Q8N148)
T5 sequence (whole entry): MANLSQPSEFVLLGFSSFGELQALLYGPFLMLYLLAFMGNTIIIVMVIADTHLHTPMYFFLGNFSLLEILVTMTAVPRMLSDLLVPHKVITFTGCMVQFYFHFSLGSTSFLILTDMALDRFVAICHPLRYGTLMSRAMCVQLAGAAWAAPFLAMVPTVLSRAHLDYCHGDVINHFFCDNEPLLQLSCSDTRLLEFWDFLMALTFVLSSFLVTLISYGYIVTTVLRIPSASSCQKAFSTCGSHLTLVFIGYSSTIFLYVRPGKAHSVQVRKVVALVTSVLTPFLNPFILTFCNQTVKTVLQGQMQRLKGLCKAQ
In short: as §1

OR6X1 (Homo sapiens) = biological target: T6, OR6X1 (Homo sapiens) (UniProt Q8NH79)
T6 sequence (whole entry): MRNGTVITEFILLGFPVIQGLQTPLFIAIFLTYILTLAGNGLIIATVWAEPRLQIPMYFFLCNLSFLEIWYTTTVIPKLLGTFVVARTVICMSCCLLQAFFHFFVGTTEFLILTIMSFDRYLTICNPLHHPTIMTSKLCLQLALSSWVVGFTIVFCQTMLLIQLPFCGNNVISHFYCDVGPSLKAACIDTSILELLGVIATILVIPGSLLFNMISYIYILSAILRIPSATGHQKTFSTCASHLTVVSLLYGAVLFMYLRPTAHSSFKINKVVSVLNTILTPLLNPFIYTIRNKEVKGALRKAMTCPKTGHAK
In short: as §1

OR6Y1 (Homo sapiens) = biological target: T7, OR6Y1 (Homo sapiens) (UniProt Q8NGX8)
T7 sequence (whole entry): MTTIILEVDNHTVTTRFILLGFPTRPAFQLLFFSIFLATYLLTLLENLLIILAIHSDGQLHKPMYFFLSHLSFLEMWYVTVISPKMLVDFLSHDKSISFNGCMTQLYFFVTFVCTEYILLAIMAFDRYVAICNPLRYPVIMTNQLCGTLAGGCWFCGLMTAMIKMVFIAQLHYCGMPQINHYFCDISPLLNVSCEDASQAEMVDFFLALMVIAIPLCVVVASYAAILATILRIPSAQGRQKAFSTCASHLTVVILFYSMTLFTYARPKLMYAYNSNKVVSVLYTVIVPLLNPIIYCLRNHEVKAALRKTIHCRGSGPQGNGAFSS
In short: as §1

OR7A10 (Homo sapiens) = biological target: T8, OR7A10 (Homo sapiens) (UniProt O76100)
T8 sequence (whole entry): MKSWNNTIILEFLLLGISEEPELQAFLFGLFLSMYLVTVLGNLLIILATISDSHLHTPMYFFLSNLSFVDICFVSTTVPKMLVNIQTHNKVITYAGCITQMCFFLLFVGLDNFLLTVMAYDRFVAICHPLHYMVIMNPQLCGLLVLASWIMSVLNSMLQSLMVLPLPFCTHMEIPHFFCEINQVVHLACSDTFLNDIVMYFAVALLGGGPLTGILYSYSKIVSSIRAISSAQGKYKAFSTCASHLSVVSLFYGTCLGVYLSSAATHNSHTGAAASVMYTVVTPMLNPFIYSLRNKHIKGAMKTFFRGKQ
In short: as §1

OR7A17 (Homo sapiens) = biological target: T9, OR7A17 (Homo sapiens) (UniProt O14581)
T9 sequence (whole entry): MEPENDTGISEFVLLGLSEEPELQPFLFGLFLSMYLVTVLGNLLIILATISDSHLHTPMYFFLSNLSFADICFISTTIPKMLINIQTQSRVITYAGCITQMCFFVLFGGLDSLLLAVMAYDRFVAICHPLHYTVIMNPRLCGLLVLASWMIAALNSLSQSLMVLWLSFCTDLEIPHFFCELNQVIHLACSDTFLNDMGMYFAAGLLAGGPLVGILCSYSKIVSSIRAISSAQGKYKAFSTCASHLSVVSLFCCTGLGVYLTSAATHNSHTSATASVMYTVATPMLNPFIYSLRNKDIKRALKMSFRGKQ
In short: as §1

OR7A5 (Homo sapiens) = biological target: T10, OR7A5 (Homo sapiens) (UniProt Q15622)
T10 sequence (whole entry): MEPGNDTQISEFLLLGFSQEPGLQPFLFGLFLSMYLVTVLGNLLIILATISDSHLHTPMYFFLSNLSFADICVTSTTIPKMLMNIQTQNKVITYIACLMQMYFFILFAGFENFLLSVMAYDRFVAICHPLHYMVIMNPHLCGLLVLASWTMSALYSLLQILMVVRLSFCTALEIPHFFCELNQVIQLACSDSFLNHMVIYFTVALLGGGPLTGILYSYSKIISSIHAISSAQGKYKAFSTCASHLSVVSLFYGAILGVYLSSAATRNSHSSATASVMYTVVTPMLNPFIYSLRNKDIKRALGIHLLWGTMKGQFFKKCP
In short: as §1

OR7A5 M81I = test system: T11, OR7A5 M81I
T11 sequence (whole entry): T10 sequence (whole entry) with M81I
In short: as §1

OR7C1 (Homo sapiens) = biological target: T12, OR7C1 (Homo sapiens) (UniProt O76099)
T12 sequence (whole entry): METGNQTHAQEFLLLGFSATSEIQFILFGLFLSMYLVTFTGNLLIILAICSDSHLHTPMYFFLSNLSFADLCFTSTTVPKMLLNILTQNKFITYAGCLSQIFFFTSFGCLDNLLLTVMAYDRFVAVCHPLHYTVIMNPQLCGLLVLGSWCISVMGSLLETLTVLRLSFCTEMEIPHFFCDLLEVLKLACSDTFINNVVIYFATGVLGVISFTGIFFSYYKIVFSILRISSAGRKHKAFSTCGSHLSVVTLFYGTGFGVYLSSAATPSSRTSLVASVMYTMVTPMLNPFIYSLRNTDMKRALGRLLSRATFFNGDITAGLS
In short: as §1

OR7C1 V126I E171K = test system: T13, OR7C1 V126I E171K
T13 sequence (whole entry): T12 sequence (whole entry) with V126I, E171K
In short: as §1

OR7C2 (Homo sapiens) = biological target: T14, OR7C2 (Homo sapiens) (UniProt O60412)
T14 sequence (whole entry): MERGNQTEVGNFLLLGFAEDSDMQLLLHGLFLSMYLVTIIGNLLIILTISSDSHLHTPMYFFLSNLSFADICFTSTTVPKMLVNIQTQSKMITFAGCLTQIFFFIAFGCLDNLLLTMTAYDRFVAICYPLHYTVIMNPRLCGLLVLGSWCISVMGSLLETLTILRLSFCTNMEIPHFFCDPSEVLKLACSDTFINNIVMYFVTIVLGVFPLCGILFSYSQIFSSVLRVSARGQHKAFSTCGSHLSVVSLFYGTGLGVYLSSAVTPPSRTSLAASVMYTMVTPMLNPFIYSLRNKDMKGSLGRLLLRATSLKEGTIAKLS
In short: as §1

OR7D2 (Homo sapiens) = biological target: T15, OR7D2 (Homo sapiens) (UniProt Q96RA2)
T15 sequence (whole entry): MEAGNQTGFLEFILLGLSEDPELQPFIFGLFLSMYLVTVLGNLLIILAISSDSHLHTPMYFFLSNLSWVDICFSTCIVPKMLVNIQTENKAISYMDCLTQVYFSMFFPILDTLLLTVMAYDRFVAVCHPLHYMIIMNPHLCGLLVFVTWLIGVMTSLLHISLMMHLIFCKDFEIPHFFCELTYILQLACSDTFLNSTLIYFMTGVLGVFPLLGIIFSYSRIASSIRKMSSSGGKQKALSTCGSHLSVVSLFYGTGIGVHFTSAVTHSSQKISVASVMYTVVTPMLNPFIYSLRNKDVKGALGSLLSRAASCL
In short: as §1

OR7D4 (Homo sapiens) = biological target: T16, OR7D4 (Homo sapiens) (UniProt Q8NG98)
T16 sequence (whole entry): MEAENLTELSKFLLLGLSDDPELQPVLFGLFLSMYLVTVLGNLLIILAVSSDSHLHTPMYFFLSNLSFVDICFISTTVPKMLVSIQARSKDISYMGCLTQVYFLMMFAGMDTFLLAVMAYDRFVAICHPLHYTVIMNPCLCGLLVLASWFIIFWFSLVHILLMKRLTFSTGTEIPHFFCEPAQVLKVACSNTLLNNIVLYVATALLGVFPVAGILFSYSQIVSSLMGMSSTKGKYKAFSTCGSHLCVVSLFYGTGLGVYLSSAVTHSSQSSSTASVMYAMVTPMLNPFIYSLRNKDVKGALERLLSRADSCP
In short: as §1

OR7D4 R88W = test system: T17, OR7D4 R88W
T17 sequence (whole entry): T16 sequence (whole entry) with R88W
In short: as §1

OR7D4 = test system: T18, OR7D4
T18 sequence (whole entry): T16 sequence (whole entry) with R88W, T133M
In short: as §1

OR7E24 (Homo sapiens) = biological target: T19, OR7E24 (Homo sapiens) (UniProt Q6IFN5)
T19 sequence (whole entry): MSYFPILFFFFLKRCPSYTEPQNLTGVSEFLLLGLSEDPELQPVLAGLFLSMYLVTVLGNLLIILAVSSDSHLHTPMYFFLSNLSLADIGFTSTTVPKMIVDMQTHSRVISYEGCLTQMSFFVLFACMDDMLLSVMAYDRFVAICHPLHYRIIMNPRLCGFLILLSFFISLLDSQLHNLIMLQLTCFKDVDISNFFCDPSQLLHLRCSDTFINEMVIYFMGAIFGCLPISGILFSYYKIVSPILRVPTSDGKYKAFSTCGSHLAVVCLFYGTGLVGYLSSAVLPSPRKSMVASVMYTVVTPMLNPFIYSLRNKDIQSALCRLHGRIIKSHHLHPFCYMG
In short: as §1

OR7G1 (Homo sapiens) = biological target: T20, OR7G1 (Homo sapiens) (UniProt Q8NGA0)
T20 sequence (whole entry): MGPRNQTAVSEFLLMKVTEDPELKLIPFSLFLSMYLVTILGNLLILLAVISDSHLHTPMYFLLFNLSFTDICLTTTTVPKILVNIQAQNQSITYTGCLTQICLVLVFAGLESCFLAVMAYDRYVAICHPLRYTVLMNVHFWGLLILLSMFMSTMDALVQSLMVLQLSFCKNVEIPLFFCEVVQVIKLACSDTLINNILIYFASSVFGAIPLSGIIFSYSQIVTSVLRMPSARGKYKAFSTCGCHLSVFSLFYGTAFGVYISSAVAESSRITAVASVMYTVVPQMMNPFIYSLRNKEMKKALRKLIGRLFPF
In short: as §1

Measured: odorant receptor agonist call;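 also: active if original authors judged signal statistically different from baseline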

CCCCCCC=CCCC=O
inactive: all assays above

CCCC(S)CCOC(C)=O (configuration not stated)
inactive: all assays above

CC1=C(O)C(=O)OC1C (configuration not stated)
inactive: all assays above

Cc1cnc(C)c(C)n1
inactive: all assays above

CCCCC(S)C(C)CO (configuration not stated)
active: OR7A5 (Homo sapiens)
not listed: OR6S1 T42I V156I | OR6T1 N2D | OR7A5 M81I | OR7C1 V126I E171K | OR7D4 R88W | OR7D4
inactive: all other assays above

CCC(S)C(C)CO (configuration not stated)
not listed: OR6S1 T42I V156I | OR6T1 N2D | OR7A5 M81I | OR7C1 V126I E171K | OR7D4 R88W | OR7D4
inactive: all other assays above

CC(CO)CS (configuration not stated)
not listed: OR6S1 T42I V156I | OR6T1 N2D | OR7A5 M81I | OR7C1 V126I E171K | OR7D4 R88W | OR7D4
inactive: all other assays above
